# PubChem BioAssay AID651577 (The Scripps Research Institute Molecular Screening Center, 2012)
# Active and inactive are the calls of the source.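 Rule for the calls: active = IC50 at or below 10 µM; inactive = IC50 above 10 µM.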
# Target: HCV core protein (core106) dimerization
# Assay: inhibitors of HCV core self-association, IC50 – biochemical, AlphaScreen luminescence, powder samples, late-stage follow-up (AID 651577)
# Conditions: AlphaScreen GST-/Flag-core106 dimerization
# Method in brief: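 Replication: triplicate. Material: HCV core106 protein domain, GST-tagged and Flag-tagged forms. Compound: 10-point concentration series of powder samples. Schedule: 1 h protein preincubation, 1 h per bead addition. Measured by: AlphaScreen bead-proximity luminescence. Also added: Anti-Flag acceptor and glutathione donor beads, 20 µg/mL each. Evaluation: IC50 from four-parameter sigmoidal curve fit.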
row,Structure (SMILES),IC50
1,Cc1ccc(Cc2c(C)nc3nc(SCC(=O)NCCN4CCOCC4)nn3c2C)cc1,1000 nM
2,Cc1ccc(Cc2c(C)nc3nc(SCC(=O)NCCN4CCNCC4)nn3c2C)cc1,8400 nM
3,Cc1ccc(Cc2c(C)nc3nc(SCC(=O)NCCN4CCN(C(=O)OC(C)(C)C)CC4)nn3c2C)cc1,inactive
4,Cc1ccc(Cc2c(CCc3ccccc3)nc3nc(SC(Cc4ccccc4)C(=O)NCCN4CCOCC4)nn3c2C)cc1 (centres undefined),9900 nM
5,Cc1ccc(Cc2c(C)nc3nc(SCC(=O)NCCN4CCCCC4)nn3c2C)cc1,inactive
6,Cc1ccc(Cc2c(C)nc3nc(SCC(=O)NCCN4CCCCCC4)nn3c2C)cc1,1900 nM
7,Cc1ccc(Cc2c(C)nc3nc(SCC(=O)NCCN4CCN(Cc5ccc(Cl)cc5)CC4)nn3c2C)cc1,inactive
8,Cc1ccc(Cc2c(C)nc3nc(SCC(=O)NCCN4CCN(Cc5ccc(F)cc5)CC4)nn3c2C)cc1,inactive
9,Cc1ccc(Cc2c(C)nc3nc(SCC(=O)NCCN4CCCN(S(C)(=O)=O)CC4)nn3c2C)cc1,510 nM

# Now from value to molecule:
row,IC50,Structure (SMILES)
1,10200 nM,Cc1ccc(Cc2c(C)nc3nc(SCC(=O)NCCN4CCN(S(=O)(=O)c5ccccc5)CC4)nn3c2C)cc1
2,1600 nM,Cc1ccc(Cc2c(C)nc3nc(SCC(=O)NCCN4CCCN(S(=O)(=O)c5ccccc5)CC4)nn3c2C)cc1
3,inactive,Cc1ccc(Cc2c(C)nc3nc(SCC(=O)NCCN4CCN(Cc5ccccc5)CC4)nn3c2C)cc1
4,inactive,Cc1ccc(Cc2c(C)nc3nc(SCC(=O)NCCN4CCN(CCc5ccccc5)CC4)nn3c2C)cc1
5,2600 nM,Cc1ccc(Cc2c(C)nc3nc(SCC(=O)NCCN4CCCN(S(=O)(=O)c5ccc(C)cc5)CC4)nn3c2C)cc1
